Test results as given in PubChem BioAssay AID540324 (Johns Hopkins Ion Channel Center, 2011).
A number with no mark means an inactive call.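 The calls were made as follows: active = maximum inhibition above 30% at any tested concentration, with a dose response curve fitted; inactive = no inhibition at any dose or no dose response curve.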

assay: thallium flux inhibition in parental HEK293 cells, SAR follow-up, counter-screen for KCNK9 inhibitor project, cell-based, FluxOR thallium flux, concentration-response, set 2 (AID 540324); conditions: FluxOR fluorescence ratio; series mostly up to 30 µM; flux ratio, lower = inhibition: at the top concentration
In short: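 System – parental HEK293 cells lacking KCNK9 expression · Reagent – K+/Tl+ sulfate stimulus, 5x stock · Dosing – Ten-concentration dilution series per compound · Times – dye loading 90 min at room temperature in dark, compound exposure 20 min · Detection – fluorescence of thallium-sensitive FluxOR dye · Repeats – at least two replicates per compound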

Compared with `O=C(Nc1cccc(NC(=O)c2cccc(F)c2)c1)c1ccccc1`, `Cc1cccc(C(=O)Nc2cccc(NC(=O)c3ccccc3)c2)c1` is lower in “flux ratio, lower = inhibition” value: 0.188 for the first, 0.164 for the second.

Compared with `COc1ccccc1-c1n[nH]c(=S)n1C(C)C1CC2CCC1C2` (stereo not given), `COc1cccc(-c2n[nH]c(=S)n2C(C)C2CC3CCC2C3)c1` (stereo not given) is lower in “flux ratio, lower = inhibition” value: 0.205 for the first, 0.135 for the second.

Compared with `CCOc1cccc(NC(=O)c2cccc(NC(=O)C3CCCC3)c2)c1`, `COc1ccccc1NC(=O)c1cccc(NC(=O)C2CCCC2)c1` is higher in “flux ratio, lower = inhibition” value: 0.139 for the first, 0.143 for the second.

Going from `COc1cccc(C(=O)Nc2cccc(NC(=O)c3cccc(C)c3)c2)c1` to `COc1cccc(C(=O)Nc2cccc(NC(=O)c3ccccc3)c2)c1`, the “flux ratio, lower = inhibition” value rises from 0.163 to 0.175.

First: Cc1cccc(C(=O)Nc2cccc(NC(=O)c3ccncc3)c2)c1
Second: Cc1cccc(C(=O)Nc2cccc(NC(=O)c3ccc(C(F)(F)F)cc3)c2)c1
The “flux ratio, lower = inhibition” value of the first is lower: 0.182 for the first, 0.196 for the second.

Compared with `CCOc1ccccc1NC(=O)c1cccc(NC(=O)C2CC2)c1`, `CCOc1ccccc1NC(=O)c1cccc(NC(=O)C2CCOC2)c1` (stereo not given) is higher in “flux ratio, lower = inhibition” value: 0.168 for the first, 0.19 for the second.

First: Cc1cccc(C(=O)Nc2cccc(NC(=O)c3ccccc3OC(F)(F)F)c2)c1
Second: O=C(Nc1cccc(NC(=O)c2cccc(C(F)(F)F)c2)c1)c1ccccc1
The “flux ratio, lower = inhibition” value of the first is lower: 0.15 for the first, 0.193 for the second.

Compared with `COc1ccccc1NC(=O)c1cccc(NC(=O)C2CCCCC2)c1`, `CCOc1ccccc1NC(=O)c1cccc(NC(=O)CC2CCCCC2)c1` is lower in “flux ratio, lower = inhibition” value: 0.16 for the first, 0.151 for the second.

First: Cc1cccc(C(=O)Nc2cccc(NC(=O)c3ccco3)c2)c1
Second: COc1cccc(OC)c1C(=O)Nc1cccc(NC(=O)c2cccc(C)c2)c1
The “flux ratio, lower = inhibition” value of the first is lower: 0.164 for the first, 0.166 for the second.

Compared with `COc1ccccc1C(=O)Nc1cccc(NC(=O)c2ccccc2OC)c1`, `CCOc1ccccc1C(=O)Nc1cccc(NC(=O)c2ccccc2OC)c1` is lower in “flux ratio, lower = inhibition” value: 0.297 for the first, 0.189 for the second.

Going from `CC(C)n1c(-c2ccco2)n[nH]c1=S` to `S=c1[nH]nc(-c2ccco2)n1CC1CCCCC1`, the “flux ratio, lower = inhibition” value rises from 0.144 to 0.161.

Compared with `O=C(Nc1cccc(NC(=O)c2cccnc2)c1)c1ccccc1`, `O=C(Nc1cccc(NC(=O)c2ccccc2)c1)c1ccccc1` is lower in “flux ratio, lower = inhibition” value: 0.207 for the first, 0.194 for the second.

First: O=C(Nc1cccc(NC(=O)c2ccccn2)c1)c1ccccc1
Second: COc1ccccc1C(=O)Nc1cccc(NC(=O)c2ccccc2)c1
The “flux ratio, lower = inhibition” value of the first is higher: 0.182 for the first, 0.149 for the second.

Compared with `CC(C1CC2CCC1C2)n1c(C2CCOC2)n[nH]c1=S` (stereo not given), `CCOc1ccccc1NC(=O)c1cccc(NC(=O)C2CCCO2)c1` (stereo not given) is higher in “flux ratio, lower = inhibition” value: 0.185 for the first, 0.189 for the second.

Compared with `COc1ccccc1NC(=O)c1cccc(NC(=O)c2ccccc2OC)c1`, `COc1ccccc1NC(=O)c1cccc(NC(=O)c2ccccc2C(F)(F)F)c1` is lower in “flux ratio, lower = inhibition” value: 0.177 for the first, 0.175 for the second.

First: CCOc1ccccc1NC(=O)c1cccc(NC(=O)c2ccccc2C)c1
Second: CCOc1ccccc1NC(=O)c1cccc(NC(=O)c2ccc(C)cc2)c1
The “flux ratio, lower = inhibition” value of the first is lower: 0.124 for the first, 0.163 for the second.

Compared with `O=C(Nc1cccc(NC(=O)c2ccccc2C(F)(F)F)c1)c1ccccc1`, `Cc1cccc(C(=O)Nc2ccccc2NC(=O)c2ccccc2)c1` is higher in “flux ratio, lower = inhibition” value: 0.163 for the first, 0.191 for the second.

In the case of `Cc1cccc(C(=O)Nc2cccc(NC(=O)c3ccc(C(C)(C)C)cc3)c2)c1`, the “flux ratio, lower = inhibition” value is reported as 0.188.
